According to paper PMC7978421 (Science Advances, 2021):

Columns and labels:
15N hASF1A(1-156) = 15N hASF1A(1-156) (Homo sapiens, UniProt Q9Y294); assay: NMR 1H-15N SOFAST HMQC titration of 15N-hASF1A; type: binding
In short: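 Uniformly 15N-labelled hASF1A(1-156) (M9, 15NH4Cl) at 40 μM in 50 mM tris-HCl pH 7.5, 0.1 mM EDTA, DSS, NaN3, protease inhibitors, 10% D2O. Spectra at 293 or 298 K, 600 MHz, with stepwise test compound additions. Δδ = √(ΔHN² + (0.17ΔN)²), normalised to saturation maximum. Kd fitted against total compound concentration for nine residues shifting >0.07 ppm; mean ± SD reported.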

hASF1A(1-156) = hASF1A(1-156) (Homo sapiens, UniProt Q9Y294); assay: Isothermal titration calorimetry; type: binding
ASF1 = conditions: cited from earlier work
[1] = VP-ITC, 20°C, 50 mM tris-HCl pH 7.5, at least duplicate

Sequence of hASF1A(1-156) (Q9Y294 1-156): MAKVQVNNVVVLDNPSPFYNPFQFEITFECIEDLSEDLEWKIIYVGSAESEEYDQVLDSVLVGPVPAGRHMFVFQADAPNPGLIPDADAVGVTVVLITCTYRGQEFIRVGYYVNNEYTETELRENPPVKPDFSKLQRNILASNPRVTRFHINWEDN
Sequence of 15N hASF1A(1-156) (Q9Y294 1-156): as above

| Molecule | Kd (15N hASF1A(1-156)) [µM] | Exchange regime upon 15N-ASF1 titration (15N hASF1A(1-156); NMR titration, chemical shift variation of hASF1A residues) | Kd (hASF1A(1-156)) [µM] | Affinities times lower than the P1 to P4 peptide series (hASF1A(1-156); ITC) [times] | N (ITC stoichiometry) (hASF1A(1-156); [1]) | ΔH (hASF1A(1-156); [1]) [kcal/mol] | −TΔS (hASF1A(1-156); [1]) [kcal/mol] | Affinity for ASF1 (ASF1) |
| --- | --- | --- | --- | --- | --- | --- | --- | --- |
| CC[C@H](C)[C@H](NC(=O)[C@H](CCCNC(=N)N)NC(=O)NC[C@H](CCC(N)=O)NC(=O)NC[C@H](CC(C)C)NC(=O)NC[C@H](CCCNC(=N)N)NC(=O)NC[C@H](Cc1ccc2ccccc2c1)NC(=O)[C@H](CCCCN)NC(=O)[C@H](CCC(=O)O)NC(C)=O)C(=O)N[C@@H](C)C(N)=O [C2] | 4 ± 1 | fast exchange rate | 2.7 ± 0.6 | 10 to 80 | 1.0 ± 0.1 | -2.2 ± 0.1 | -4.8 ± 0.2 | – |
| ASTEEKWARLARRIAGAGGVTLDGFG [ip4] | – | – | – | – | – | – | – | low nanomolar range |
